For series [1], the target named is T1, Beta-2 adrenergic receptor (Homo sapiens, UniProt P07550). The series is described as follows: Displacement of [3H]dihydroalprenolol from human beta2 adrenergic receptor expressing cell membrane by competition binding assay.
The species entered for series [2] is Homo sapiens. The series is described as follows: Selectivity ratio of Ki for human beta1 adrenergic receptor to Ki for human beta2 adrenergic receptor. An outline of the steps:
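Competition binding used [3H]dihydroalprenolol as tracer on plasma membranes from cells expressing recombinant human β1- or β2-adrenoceptors. Selectivity is the ratio β1 Ki/β2 Ki.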

Series [3] has as its target T1, Beta-2 adrenergic receptor. Description: Agonist activity at human beta2 adrenergic receptor expressed in cells by cAMP accumulation assay. It is filed as functional, cell-based.
In series [4] the target is Beta-1 adrenergic receptor (Homo sapiens, UniProt P08588). Description: Agonist activity at human beta1 adrenergic receptor expressed in cells by cAMP accumulation assay. In kind it is functional, cell-based. Background: cAMP levels reflect the balance of adenylyl cyclase and phosphodiesterase activity.
Chain of Beta-1 adrenergic receptor (P08588 whole entry): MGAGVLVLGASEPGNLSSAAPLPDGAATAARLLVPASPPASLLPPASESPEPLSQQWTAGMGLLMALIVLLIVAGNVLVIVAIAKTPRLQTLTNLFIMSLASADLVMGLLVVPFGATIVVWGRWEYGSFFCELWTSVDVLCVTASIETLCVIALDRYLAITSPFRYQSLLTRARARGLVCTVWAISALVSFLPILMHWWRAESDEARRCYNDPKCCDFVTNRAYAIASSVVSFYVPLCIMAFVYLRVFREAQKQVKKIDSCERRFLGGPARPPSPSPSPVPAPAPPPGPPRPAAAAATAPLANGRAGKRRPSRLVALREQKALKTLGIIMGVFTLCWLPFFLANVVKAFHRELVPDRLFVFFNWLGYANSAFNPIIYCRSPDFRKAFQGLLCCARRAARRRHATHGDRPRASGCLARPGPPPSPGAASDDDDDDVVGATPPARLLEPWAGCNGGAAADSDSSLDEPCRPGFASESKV
For series [5], the target named is Beta-3 adrenergic receptor (Homo sapiens, UniProt P13945). The series is described as follows: Agonist activity at human beta3 adrenergic receptor expressed in cells by cAMP accumulation assay. In kind it is functional, cell-based. The gist of the method: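 cAMP accumulation read-out in a recombinant cell line heterologously expressing the human β3-adrenoceptor.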
Chain of Beta-3 adrenergic receptor (P13945 whole entry): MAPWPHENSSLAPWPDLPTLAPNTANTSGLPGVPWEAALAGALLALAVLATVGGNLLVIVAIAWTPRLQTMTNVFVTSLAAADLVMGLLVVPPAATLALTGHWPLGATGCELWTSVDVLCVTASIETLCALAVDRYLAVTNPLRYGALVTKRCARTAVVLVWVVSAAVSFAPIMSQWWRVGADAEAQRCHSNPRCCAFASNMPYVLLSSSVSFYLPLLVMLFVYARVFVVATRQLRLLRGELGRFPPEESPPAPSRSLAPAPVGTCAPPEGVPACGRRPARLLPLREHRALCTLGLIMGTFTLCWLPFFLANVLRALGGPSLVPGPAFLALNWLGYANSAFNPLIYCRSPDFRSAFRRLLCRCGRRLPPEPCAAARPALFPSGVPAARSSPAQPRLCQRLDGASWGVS

In series [6] the target is T1, Beta-2 adrenergic receptor. The series is described as follows: Agonist activity at human beta2 adrenergic receptor in human BEAS-2B cells by cAMP accumulation assay. In kind it is functional, cell-based.
The subject of series [7] is Cavia porcellus. The series is described as follows: Bronchoprotection activity against acetylcholine-induced guinea pig bronchoconstriction model at 1 to 100 ug/ml administered as nebulized dosing measured after 72 hrs. In kind it is functional, organism-based. The gist of the method: (§1)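 Guinea pigs received the compound by nebulizer, and testing took place 72 h after treatment. Pulmonary resistance was measured by head-out plethysmograph in anesthetized, spontaneously breathing animals. Bronchoconstriction was induced by increasing intravenous acetylcholine doses. The ACh dose doubling baseline resistance (PD2) was calculated.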

A short description of series [8]: Dissociation constant, pKa of the compound. In kind it is physicochemical.
The test system of series [9] is Cavia porcellus. Description: Bronchoprotection activity against acetylcholine-induced guinea pig bronchoconstriction model administered as nebulized dosing measured after 72 hrs. In kind it is functional, organism-based. An outline of the steps:
as §1

Series [10] concerns the target T2, Muscarinic acetylcholine receptor M2 (Homo sapiens, UniProt P08172).
T2 sequence (P08172 whole entry): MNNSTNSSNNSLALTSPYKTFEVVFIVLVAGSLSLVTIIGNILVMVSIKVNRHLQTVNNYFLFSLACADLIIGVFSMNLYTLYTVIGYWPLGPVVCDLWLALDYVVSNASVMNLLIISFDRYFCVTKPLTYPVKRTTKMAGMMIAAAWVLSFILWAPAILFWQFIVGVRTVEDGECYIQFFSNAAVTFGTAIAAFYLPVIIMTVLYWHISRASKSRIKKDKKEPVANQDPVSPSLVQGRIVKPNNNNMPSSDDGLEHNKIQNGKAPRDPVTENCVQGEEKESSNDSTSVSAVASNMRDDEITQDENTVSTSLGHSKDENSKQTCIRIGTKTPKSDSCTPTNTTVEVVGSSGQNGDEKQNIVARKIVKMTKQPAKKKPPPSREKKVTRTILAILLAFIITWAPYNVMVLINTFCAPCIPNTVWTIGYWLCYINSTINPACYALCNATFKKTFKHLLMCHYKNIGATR
The series is described as follows: Inhibition of muscarinic acetylcholine receptor M2 (unknown origin).

The target in series [11] is hERG (KCNH2) (Homo sapiens, UniProt Q12809). Description: Inhibition of human ERG at 40 nM.
Chain of hERG (KCNH2) (Q12809 whole entry): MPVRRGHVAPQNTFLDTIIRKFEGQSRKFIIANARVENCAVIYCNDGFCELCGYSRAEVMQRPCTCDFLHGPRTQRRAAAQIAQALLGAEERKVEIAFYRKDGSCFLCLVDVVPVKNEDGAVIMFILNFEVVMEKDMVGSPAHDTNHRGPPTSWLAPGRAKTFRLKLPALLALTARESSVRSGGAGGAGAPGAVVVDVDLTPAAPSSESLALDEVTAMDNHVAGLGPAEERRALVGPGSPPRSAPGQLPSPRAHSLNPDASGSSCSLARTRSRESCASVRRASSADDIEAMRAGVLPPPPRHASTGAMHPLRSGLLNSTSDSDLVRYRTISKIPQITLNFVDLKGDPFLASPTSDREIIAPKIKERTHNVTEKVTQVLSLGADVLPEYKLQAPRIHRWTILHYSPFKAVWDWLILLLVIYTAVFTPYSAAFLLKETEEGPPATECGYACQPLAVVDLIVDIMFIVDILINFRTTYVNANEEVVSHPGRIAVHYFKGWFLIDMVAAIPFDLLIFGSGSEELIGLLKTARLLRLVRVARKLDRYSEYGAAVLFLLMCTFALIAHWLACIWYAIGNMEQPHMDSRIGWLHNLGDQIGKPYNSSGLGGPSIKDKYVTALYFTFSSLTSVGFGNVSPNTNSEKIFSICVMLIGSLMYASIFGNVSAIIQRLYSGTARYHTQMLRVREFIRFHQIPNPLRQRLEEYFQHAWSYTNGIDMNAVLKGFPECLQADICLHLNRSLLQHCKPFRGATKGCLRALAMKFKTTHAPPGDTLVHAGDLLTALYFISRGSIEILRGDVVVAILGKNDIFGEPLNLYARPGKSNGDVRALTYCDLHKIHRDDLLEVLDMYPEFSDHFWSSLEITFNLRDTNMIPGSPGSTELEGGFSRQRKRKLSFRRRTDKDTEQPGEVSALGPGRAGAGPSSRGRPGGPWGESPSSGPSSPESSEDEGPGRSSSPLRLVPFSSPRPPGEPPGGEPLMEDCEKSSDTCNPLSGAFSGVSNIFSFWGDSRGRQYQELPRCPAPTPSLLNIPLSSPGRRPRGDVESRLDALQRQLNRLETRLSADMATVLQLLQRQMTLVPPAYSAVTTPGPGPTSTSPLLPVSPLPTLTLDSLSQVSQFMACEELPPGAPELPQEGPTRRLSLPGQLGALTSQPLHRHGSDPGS
Series [12] can be described thus: Clearance in rat. In kind it is ADME, organism-based. To be noted: in vivo.
Series [13] is described as follows: Oral bioavailability in rat. It is filed as ADME, organism-based. To be noted: in vivo.
Series [14] concerns Cavia porcellus. Description: Bronchoprotection activity against acetylcholine-induced guinea pig bronchoconstriction model at >= 30 ug/ml administered as nebulized dosing measured after 72 hrs. In kind it is functional, organism-based. An outline of the steps: as §1
The nature of series [15]: Clearance in dog. It is filed as ADME, organism-based, Canis lupus familiaris. To be noted: in vivo.
A short description of series [16]: Oral bioavailability in dog. It is filed as ADME, organism-based, Canis lupus familiaris. To be noted: in vivo.
The species named for series [17] is Homo sapiens. The series is described as follows: Inhibition of muscarinic receptor (unknown origin) at 1 uM.

Each structure is given as a SMILES string. The source made the active and inactive calls. No cut-off for these calls is given here.

T1 sequence (P07550 whole entry): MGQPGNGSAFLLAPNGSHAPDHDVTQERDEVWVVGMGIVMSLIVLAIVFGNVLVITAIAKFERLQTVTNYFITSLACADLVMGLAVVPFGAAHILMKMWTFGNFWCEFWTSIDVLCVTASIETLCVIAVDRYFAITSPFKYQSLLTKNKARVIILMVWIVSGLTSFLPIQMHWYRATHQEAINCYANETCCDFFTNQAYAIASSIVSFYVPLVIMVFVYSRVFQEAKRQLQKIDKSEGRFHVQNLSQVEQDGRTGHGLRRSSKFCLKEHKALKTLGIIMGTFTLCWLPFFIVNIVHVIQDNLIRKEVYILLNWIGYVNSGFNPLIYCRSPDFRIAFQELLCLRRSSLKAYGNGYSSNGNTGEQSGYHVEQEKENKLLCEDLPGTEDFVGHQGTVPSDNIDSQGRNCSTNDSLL

As to `NCCCOc1ccc(Nc2ccc(CCNC[C@H](O)c3ccc(O)c4[nH]c(=O)ccc34)cc2)cc1`, in [1], the affinity, expressed as Ki, was 5.01 nM. Further, the Ratio Ki in [2] amounted to 95. The EC50 is 0.158 nM in [3], 7.94 nM in series [4], 39.8 nM in series [5] and 0.631 nM in series [6].
In series [1], `COc1ccc(Nc2ccc(CCNC[C@H](O)c3ccc(O)c4[nH]c(=O)ccc34)cc2)cc1-c1ccc(CN)cc1` had an inhibition constant Ki of 1.26 nM. Also, in [2], the Ratio Ki was 101. Also, in series [7], the outcome was Active. Also, the EC50 in series [3] was 0.1 nM; in series [4] it was 2.51 nM; in series [5], 10 nM; in series [6], 0.501 nM.
For the compound `O=c1ccc2c([C@@H](O)CNCCc3ccc(Nc4ccc(OCCN5CCNCC5)cc4)cc3)ccc(O)c2[nH]1`, affinity in [1] was put at a Ki of 10 nM. Also, in series [2], the Ratio Ki was 116. Also, the EC50 in series [3] was 0.126 nM; in series [4], 10 nM; in series [5], 39.8 nM; in series [6], 1.58 nM. The pKa in [8] turned out to be 9.1.
On to `O=c1ccc2c([C@@H](O)CNCCc3ccc(Nc4ccc(OCCN5CCOCC5)cc4)cc3)ccc(O)c2[nH]1`, for which, in series [1], the affinity corresponds to a Ki of 20 nM. Besides, the Ratio Ki in [2] was 41. Further, the EC50 was 0.316 nM in [3], 12.6 nM in series [4], 50.1 nM in [5] and 3.16 nM in series [6].
In series [1], `CS(=O)(=O)N1CCN(CCOc2ccc(Nc3ccc(CCNC[C@H](O)c4ccc(O)c5[nH]c(=O)ccc45)cc3)cc2)CC1` had an inhibition constant Ki of 31.6 nM. The Ratio Ki in [2] amounted to 30. Besides, the EC50 in [3] is 0.631 nM; in series [4] it was 7.94 nM; in series [5], 31.6 nM; in series [6], 6.31 nM.
With `COc1ccc(Nc2ccc(CCNC[C@H](O)c3ccc(O)c4[nH]c(=O)ccc34)cc2)cc1-c1cccc(CN)c1`, in [1], the Ki is 1.58 nM. Further, in series [2], the Ratio Ki turned out to be 146. The outcome in series [7] was Active. In addition, the 50% effective concentration (EC50) in series [3] is 0.0794 nM; in series [4] it was 3.98 nM; in [5], 25.1 nM; in series [6], 0.316 nM.
On to `CC(C)(N)COc1ccc(Nc2ccc(CCNC[C@H](O)c3ccc(O)c(NC=O)c3)cc2)cc1`, for which, in [1], the Ki was 25.1 nM. Besides, in [2], the Ratio Ki worked out at 94. In addition, the EC50 in [3] is 0.251 nM; in series [4] it was 6.31 nM; in series [5], 39.8 nM; in series [6] it was 3.16 nM.
The compound `O=C(NCCOc1ccc(Nc2ccc(CCNC[C@H](O)c3ccc(O)c4[nH]c(=O)ccc34)cc2)cc1)c1ccccc1` showed an inhibitory constant (Ki) in series [1] of 10 nM. Moreover, the Ratio Ki in [2] was 13. The EC50 in series [3] is 0.501 nM; in series [4], 2 nM; in series [5], 12.6 nM; in [6], 1.58 nM.
Compound `COc1ccc(Nc2ccc(CCNC[C@H](O)c3ccc(O)c4[nH]c(=O)ccc34)cc2)cc1-c1ccccc1CN` gave an inhibition constant Ki in series [1] of 3.16 nM. The Ratio Ki in [2] came out at 20. In addition, the EC50 in series [3] was 0.126 nM; in series [4] it was 2.51 nM; in [5], 6.31 nM; in series [6], 0.794 nM.
As for `NCCOc1ccc(Nc2ccc(CCNC[C@H](O)c3ccc(O)c4[nH]c(=O)ccc34)cc2)cc1`, in [1], the Ki is 6.31 nM. In [2], the Ratio Ki worked out at 64. Besides, the EC50 in [3] was 0.1 nM; in series [4], 7.94 nM; in [5] it was 39.8 nM; in series [6], 0.501 nM.
In turn, `CCOc1ccc(Nc2ccc(CCNC[C@H](O)c3ccc(O)c4[nH]c(=O)ccc34)cc2)cc1` gave an inhibition constant (Ki) in series [1] of 12.6 nM. The Ratio Ki in series [2] came out at 72. Moreover, the concentration for a half-maximal effect (EC50) in series [3] is 0.251 nM; in [6] it was 2 nM. In [9], the outcome was inactive.
In [1], `COc1ccc(Nc2ccc(CCNC[C@H](O)c3ccc(O)c4[nH]c(=O)ccc34)cc2)cc1-c1ccccc1` had a Ki of 6.31 nM. Further, the Ratio Ki in series [2] was 115. Also, the outcome in series [7] was Active.
`CC(C)(C)OC(=O)NCCOc1ccc(Nc2ccc(CCNC[C@H](O)c3ccc(O)c4[nH]c(=O)ccc34)cc2)cc1` had a Ki in series [1] of 20 nM. In addition, the Ratio Ki in series [2] was found to be 26. In addition, the EC50 was 0.501 nM in series [3], 12.6 nM in series [4], 12.6 nM in [5] and 2.51 nM in series [6].
As for `CC(C)(N)COc1ccc(Nc2ccc(CCNC[C@H](O)c3ccc(O)c4[nH]c(=O)ccc34)cc2)cc1-c1ccccc1`, in series [1], affinity was put at a Ki of 1 nM. Moreover, in series [2], the Ratio Ki was found to be 140. The half-maximal effective concentration (EC50) in [3] was 0.0631 nM; in series [4], 1.58 nM; in series [5], 7.94 nM; in series [6], 0.631 nM.
Consider `CC(C)(N)COc1ccc(Nc2ccc(CCNC[C@H](O)c3ccc(O)c4[nH]c(=O)ccc34)cc2)cc1`, for which the inhibitory constant (Ki) in [1] is 6.31 nM; in [10], 631 nM. Also, the Ratio Ki in series [2] was 64. The compound also showed an inhibition at 0.04 µM in series [11] of 7%. For the same compound, the clearance in series [12] is 6.67 mL/min/kg; in series [15], 40 mL/min/kg. The values for the bioavailability in [13] and in [16] were 1% and 5%, respectively. For the same compound, the half-maximal effective concentration (EC50) in series [3] is 0.0794 nM; in series [4], 6.31 nM; in series [5], 63.1 nM; in [6], 1 nM. The outcome in series [14] was Active. Moreover, the inhibition entry in series [17] is “Active”. Besides, the Activity result in [9] was “Dose-dependent effect”.
Take `NCCCCOc1ccc(Nc2ccc(CCNC[C@H](O)c3ccc(O)c4[nH]c(=O)ccc34)cc2)cc1`: the inhibition constant (Ki) in series [1] was 5.01 nM. For the same compound, in series [2], the Ratio Ki was 85. The EC50 is 0.126 nM in [3], 7.94 nM in series [4], 39.8 nM in series [5] and 0.631 nM in series [6].
For the compound `O=CNc1cc([C@@H](O)CNCCc2ccc(NC[C@H](O)c3ccccc3)cc2)ccc1O` [MILVETEROL], the Ratio Ki in series [2] worked out at 2910. In series [5], a half-maximal effect (EC50) was put at 39.8 nM.
As to `NCCOCCOc1ccc(Nc2ccc(CCNC[C@H](O)c3ccc(O)c4[nH]c(=O)ccc34)cc2)cc1`, the inhibitory constant (Ki) in [1] was 6.31 nM. Besides, the Ratio Ki in series [2] was 95. Also, the EC50 in series [3] is 0.158 nM; in series [4] it was 7.94 nM; in [5], 39.8 nM; in series [6], 0.631 nM.

Usually Ki stands for a dissociation constant, usually derived from enzyme kinetics or from competition with a known ligand. A word on the EC50: it is the concentration needed to bring the measured effect to its halfway point. A lower EC50 goes with an effect from little substance. As a reminder, the pKa is the negative logarithm of the acid dissociation constant. What is called inhibition is the share of the control response that was lost under treatment. A word on the clearance: it is a measure of how efficiently the substance is removed, as volume per time. What is called bioavailability is the share of a dose that reaches the circulation, judged against a reference dose that is usually intravenous.

Values taken from ChEMBL document CHEMBL3297645, “Discovery of TD-4306, a long-acting β2-agonist for the treatment of asthma and COPD” (Bioorg Med Chem Lett, 2014).
